# Measurements from ChEMBL document CHEMBL1134638, “Synthetic 2-aroylindole derivatives as a new class of potent tubulin-inhibitory, antimitotic agents” (J Med Chem, 2001).
# Values joined by “and” are separate entries in the source; they are usually repeats but may differ in a detail not shown here. Equal values may be shown once.
# Tests used:
# [1] = biological target: Tubulin beta chain (Bos taurus) (UniProt Q6B856); assay: beta-Tubulin GTPase activity at 10 uM concentration
# Summary of the method: (§1)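 MAP-free purified bovine brain tubulin (1 mg/mL) in PEM pH 6.6 with 1 mM MgCl2, 100 µM [α-32P]GTP and 1 M monosodium glutamate. Compound added beforehand, final 1% DMSO. Incubated 1 h at 37 °C, stopped with 1% SDS. GDP/GTP separated by PEI-cellulose TLC in 0.35 M (NH4)2CO3 and quantified by phosphorimager as the GDP/GTP ratio.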
# [2] = biological target: Tubulin beta chain (Bos taurus) (UniProt Q6B856); assay: beta-Tubulin GTPase activity at 1 uM concentration; summary of the method: as §1
# U373 MG [3] = assay: Cytotoxicity against U373 astrocytoma cells.; assay type: functional, cell-based, U-373MG ATCC; conditions: Homo sapiens
# Summary of the method: (§2)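 XTT proliferation assay measuring cellular metabolic activity after 48 h incubation with compound. Compounds dissolved in DMSO at 1 mg/mL stock. IC50 or estimates obtained by nonlinear regression. Each experiment at least in duplicate.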
# SK-OV-3 [4] = assay: In vitro inhibitory activity against SK-OV-3 cells using XTT proliferation assay.; assay type: functional, cell-based; conditions: Homo sapiens; summary of the method: as §2
# U373 MG [5] = assay: (§3) Cell cycle arrest activity against U373 astrocytoma cells.; assay type: functional, cell-based, U-373MG ATCC; conditions: Homo sapiens
# Summary of the method: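 U373 cells (5 × 10^6) exposed to compound for 24 h at 37 °C, trypsinised, washed in PBS, fixed in 80% methanol 30 min on ice. Stained with 20 µg/mL propidium iodide plus 1 mg/mL RNase A in PBS/0.1% saponin, 30 min at 37 °C. DNA content read by flow cytometry; G2/M fraction modelled. IC50 by nonlinear regression of dose-response.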
# Tubulin beta chain [6] = biological target: T1, Tubulin beta chain (Bos taurus, UniProt Q6B856); assay: Inhibition of tubulin polymerization.; assay type: functional
# T1 sequence (Q6B856 whole entry): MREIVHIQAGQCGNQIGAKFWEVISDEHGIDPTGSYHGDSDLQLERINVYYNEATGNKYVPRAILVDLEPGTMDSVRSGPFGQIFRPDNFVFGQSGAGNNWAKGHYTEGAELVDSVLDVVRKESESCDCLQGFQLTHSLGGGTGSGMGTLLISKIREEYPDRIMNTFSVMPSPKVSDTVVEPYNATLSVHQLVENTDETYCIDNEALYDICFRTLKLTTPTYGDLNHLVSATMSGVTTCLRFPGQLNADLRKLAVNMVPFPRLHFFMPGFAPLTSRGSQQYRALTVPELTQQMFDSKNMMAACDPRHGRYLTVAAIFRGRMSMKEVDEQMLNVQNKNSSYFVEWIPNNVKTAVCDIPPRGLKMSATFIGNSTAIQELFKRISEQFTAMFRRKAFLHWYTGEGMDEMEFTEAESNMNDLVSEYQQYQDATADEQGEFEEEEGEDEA
# Tumor Cell line = assay: Mean cytotoxicity against a panel of human tumor cell lines; assay type: functional
# Summary of the method: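 Modified propidium iodide assay quantifying dead cells by DNA/RNA staining, run on a human tumor cell panel (breast, colon, stomach, lung, melanoma, ovary, renal, soft tissue lines). Growth inhibition expressed as % T/C; IC70 per line from concentration-viability plots. Mean IC70 is the geometric mean across lines; unreached values set to the lowest or highest concentration tested.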
# HeLa [7] = assay: In vitro inhibitory activity against HeLa/KB cells using XTT proliferation assay.; assay type: functional, cell-based; conditions: Homo sapiens; summary of the method: as §2
# Tubulin = Tubulin (Bos taurus, UniProt Q6B856+Q862L2+Q862F3); assay: Inhibition of tubulin polymerization; No effect at a concentration up to 10 uM; assay type: functional
# Tubulin beta chain [8] = biological target: T1, Tubulin beta chain; assay: Inhibition of tubulin polymerization; assay type: functional
# Summary of the method: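 Bovine brain tubulin with MAPs, prepared by polymerization/depolymerization cycles (0.8 mg/mL), incubated with compound (4 µg/mL for screening, a concentration range for IC50). Run in PEM buffer pH 6.6 with 1 mM GTP at 37 °C for 1 h. Microtubules collected on 0.22 µm filters, stained with amido black, eluted, absorbance read at 600 nm.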
# SK-OV-3 [9] = assay: In vitro inhibitory activity against SK-OV-3 cells using XTT proliferation assay; assay type: functional, cell-based; conditions: Homo sapiens; summary of the method: as §2
# HeLa [10] = assay: In vitro inhibitory activity against HeLa/KB cells using XTT proliferation assay; assay type: functional, cell-based; conditions: Homo sapiens; summary of the method: as §2
# [11] = biological target: Tubulin beta chain (Bos taurus) (UniProt Q6B856)
# [12] = biological target: Tubulin beta chain (Bos taurus) (UniProt Q6B856); remark: listed apart in the source
# Mus musculus [13] = assay: Medium maximum body weight change in percentage against MEXF 989 cells for a dose of 100 [mg/kg], schedule of d1-5,8-12 by oral administration in mice; assay type: functional
# Summary of the method: (§4)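 NMRI outbred nude mice aged 6–8 weeks, sex matched to the donor patient. About 25 mg tumor fragments (MEXF 989 or RXF 944L) implanted s.c. in both flanks. Once tumors reached 100–200 mm3, animals were randomized (6–12 tumors/group). Dosing 100 or 200 mg/kg/day orally on days 1–5 and 8–12, in 10% DMSO/PBS with 0.05% Tween 80. Calipers twice weekly. Outputs: T/C from median tumor weights, growth delay to 200% volume, and body weight change.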
# Mus musculus [14] = assay: Drug relative deaths against RXF 944LX cells for a dose of 200 [mg/kg], schedule of d1-5,8-12 by peroral administration in mice; assay type: functional
# Summary of the method: (§5)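 Outbred NMRI nude mice, 6-8 weeks old, sex matched to donor patient. s.c. fragments (~25 mg) implanted in both flanks. Randomised at 100-200 mm3, 6-12 tumors per group. Compound in DMSO diluted with PBS/0.05% Tween 80 to 10% final DMSO, given orally daily on days 1-5 and 8-12. Toxic deaths and body weight change recorded.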
# U373 MG [15] = assay: as §3; conditions: Homo sapiens
# Mus musculus [16] = assay: Optimum tumor weight of treated / control animals in % (deviation) for a dose of 100 [mg/kg], schedule of d1-5,8-12 by oral administration in mice; assay type: functional; summary of the method: as §4
# Mus musculus [17] = assay: Drug relative deaths against RXF 944LX cells for a dose of 100 [mg/kg], schedule of d1-5,8-12 by oral administration in mice; assay type: functional; summary of the method: as §5
# Mus musculus [18] = assay: Medium maximum body weight change in percentage against MEXF 989 cells for a dose of 200 [mg/kg], schedule of d1-5,8-12 by peroral administration in mice; assay type: functional; summary of the method: as §4
# Mus musculus [19] = assay: Medium maximum body weight change in percentage against RXF 944LX cells for a dose of 200 [mg/kg], schedule of d1-5,8-12 by peroral administration in mice; assay type: functional; summary of the method: as §4
# Mus musculus [20] = assay: Medium maximum body weight change in percentage against RXF 944LX cells for a dose of 100 [mg/kg], schedule of d1-5,8-12 by oral administration in mice; assay type: functional; summary of the method: as §4
# Mus musculus [21] = assay: Growth delay until tumor doubling in days against MEXF 989 cells for a dose of 200 [mg/kg], schedule of d1-5,8-12 by peroral administration in mice; assay type: functional; summary of the method: as §4
# Mus musculus [22] = assay: Drug relative deaths against MEXF 989 cells for a dose of 100 [mg/kg], schedule of d1-5,8-12 by oral administration in mice; assay type: functional; summary of the method: as §5
# Mus musculus [23] = assay: Growth delay until tumor doubling in days against RXF 944LX cells for a dose of 100 [mg/kg], schedule of d1-5,8-12 by oral administration in mice; assay type: functional; summary of the method: as §4
# Mus musculus [24] = assay: Drug relative deaths against MEXF 989 cells for a dose of 200 [mg/kg], schedule of d1-5,8-12 by peroral administration in mice; assay type: functional; summary of the method: as §5
# Mus musculus [25] = assay: Growth delay until tumor doubling in days against MEXF 989 cells for a dose of 100 [mg/kg], schedule of d1-5,8-12 in mice by oral administration.; assay type: functional; summary of the method: as §4
# Chain of Tubulin beta chain (Bos taurus) (Q6B856 whole entry): as above
IC50 (SK-OV-3 [4]),IC50 (Tubulin beta chain [6]),IC50 (HeLa [7]),IC50 (Tubulin),Structure (SMILES),IC70 (Tumor Cell line),other results
,,,,COC(=O)Nc1nc2cc(C(=O)c3cccs3)ccc2[nH]1,,GTPase Activity [1]: 9; GTPase Activity [2]: 4.9
11 nM,530 nM,11 nM,,COc1cccc(C(=O)c2cc3cc(OC)ccc3[nH]2)c1,0.27 µg/mL,IC50 (U373 MG [3]): 28 nM; IC50 (U373 MG [5]): 10.7 nM
> 9500 nM,,> 9500 nM,No effect,CCCCCOc1ccc(C(=O)c2cc3cc(OC)ccc3[nH]2)cc1,,
30 nM,860 nM,30 nM,,COc1cc(C(=O)c2cc3cc(C)ccc3[nH]2)cc(OC)c1OC,1.17 µg/mL,
,,,,COc1ccc2[nH]c(C(=O)c3cccc(SC(F)F)c3)cc2c1,,IC50 (Tubulin beta chain [8]): 2100 nM; IC50 (SK-OV-3 [9]): 360 nM; IC50 (HeLa [10]): 390 nM
9370 nM,,8790 nM,No effect,COc1cc(OC)c(OC)c(C(=O)c2cc3cc(OC)ccc3[nH]2)c1,,
11400 nM,,11400 nM,No effect,COc1ccc(C(=O)c2cc3cc(OC)ccc3[nH]2)cc1,,
,,,,CC(=O)O[C@H]1C(=O)[C@@]2(C)[C@H]([C@H](OC(=O)c3ccccc3)[C@]3(O)C[C@H](OC(=O)[C@H](O)[C@@H](NC(=O)c4ccccc4)c4ccccc4)C(C)=C1C3(C)C)[C@]1(OC(C)=O)CO[C@@H]1C[C@@H]2O,,GTPase Activity [11]: 3.3; GTPase Activity [12]: 1.4
> 10400 nM,,> 10400 nM,No effect,COc1ccc2[nH]c(C(=O)c3ccc(C(C)(C)C)cc3)cc2c1,,
100 nM,2500 nM,100 nM,,COc1ccc2[nH]c(C(=O)c3ccc(Cl)c(Cl)c3)cc2c1,1.34 µg/mL,
110 nM,1290 nM,36 nM,,COc1ccc2[nH]c(C(=O)c3ccccc3OC)cc2c1,0.35 µg/mL,
,,,,CC[C@]1(O)C[C@H]2CN(CCc3c([nH]c4ccccc34)[C@@](C(=O)OC)(c3cc4c(cc3OC)N(C=O)[C@H]3[C@@](O)(C(=O)OC)[C@H](OC(C)=O)[C@]5(CC)C=CCN6CC[C@]43[C@@H]65)C2)C1,,GTPase Activity [11]: 5.3; GTPase Activity [12]: 0.09
9640 nM,,6420 nM,No effect,COc1cc(C(=O)c2cc3ccccc3[nH]2)cc(OC)c1OC,,
750 nM,3500 nM,380 nM,,COc1ccccc1C(=O)c1cc2cc(C)ccc2[nH]1,2.03 µg/mL,
,,,,COc1ccc2[nH]c(C(=O)c3cccc(SC(F)(F)F)c3)cc2c1,,IC50 (Tubulin beta chain [8]): > 10000 nM; IC50 (SK-OV-3 [9]): 630 nM; IC50 (HeLa [10]): 880 nM
> 8600 nM,,> 8600 nM,No effect,COc1ccc2[nH]c(C(=O)c3cccc(OCc4ccccc4)c3)cc2c1,,
1030 nM,5600 nM,100 nM,,COc1ccc(C(=O)c2cc3cc(OC)ccc3[nH]2)c(OC)c1,1.74 µg/mL,
8700 nM,,6960 nM,No effect,COc1ccc2[nH]c(C(=O)c3c(F)cccc3F)cc2c1,,

Structure (SMILES),IC50 (SK-OV-3 [4]),IC50 (Tubulin beta chain [6]),IC50 (HeLa [7]),IC50 (Tubulin),IC70 (Tumor Cell line),other results
COc1ccc2[nH]c(C(=O)c3ccccc3)cc2c1,680 nM,,68 nM,,0.22 µg/mL,BWC (Mus musculus [13]): 11%; Activity (Mus musculus [14]): 0%; IC50 (U373 MG [15]): 62.7 nM; T/C (d) (Mus musculus [16]): 34% and 100%; Activity (Mus musculus [17]): 0%; IC50 (U373 MG [3]): 74 nM; BWC (Mus musculus [18]): 3%; BWC (Mus musculus [19]): 1%; BWC (Mus musculus [20]): 11%; GD200 (Mus musculus [21]): 12.9 days; Activity (Mus musculus [22]): 0%; GD200 (Mus musculus [23]): -0.4 days; Activity (Mus musculus [24]): 0%; GD200 (Mus musculus [25]): 4.8 days
COc1ccc2[nH]c(C(=O)c3cc(OC)c(OC)c(OC)c3)cc2c1,58 nM,990 nM,29 nM,,0.17 µg/mL,IC50 (U373 MG [3]): 73 nM; IC50 (U373 MG [5]): 36.1 nM
